Reference: ChEMBL document CHEMBL4402601, “Discovery of a Silicon-Containing Pan-Genotype Hepatitis C Virus NS5A Inhibitor” (J Med Chem, 2020)

Experiments:
[1] = Ratio of drug distribution in mouse liver to drug distribution in mouse plasma measured after 24 hrs by UPLC-MS/MS analysis; type: ADME, cell-free
Summary of the method: (§1)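 Oral dosing in mice and rats; compound measured in plasma and liver by UPLC-MS/MS at each time point, n = 3 (mean ± SD). LPR is mean liver concentration divided by mean plasma concentration.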

[2] = tested on: Hepatitis C virus; test: Antiviral activity against Hepatitis C virus subtype 1a H77 subgenomic replicon expressing NS5A Y93N mutant infected in human HuH7 cells assessed as reduction in viral replication incubated for 3 days by luciferase reporter gene assay; type: functional, organism-based, Hepacivirus hominis; settings: subtype 1a H77, Huh-7, 72 h
Summary of the method: (§2)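 NS5A resistance-associated variants introduced into GT1a-H77 or GT1b-Con1 replicons. In transient assays, each variant replicon was electroporated into a Huh-7-derived cell line. Inhibition measured as drop in luciferase signal. Percent inhibition computed per concentration; EC50 from 4-parameter logistic nonlinear fit. Fold resistance is variant EC50 relative to the matching reference replicon.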

[3] = tested on: Hepatitis C virus; test: Resistance index, ratio of EC50 for Hepatitis C virus subtype 1a H77 subgenomic replicon expressing NS5A L31M mutant infected in human HuH7 cells to EC50 for Hepatitis C virus subtype 1a H77 subgenomic replicon expressing NS5A infected in human HuH7 cells; type: functional, Hepacivirus hominis; summary of the method: as §2
[4] = tested on: Hepatitis C virus; test: Resistance index, ratio of EC50 for Hepatitis C virus subtype 1a H77 subgenomic replicon expressing NS5A Q30E mutant infected in human HuH7 cells to EC50 for Hepatitis C virus subtype 1a H77 subgenomic replicon expressing NS5A infected in human HuH7 cells; type: functional, Hepacivirus hominis
[5] = Oral bioavailability in mouse at 10 mg/kg by UPLC-MS/MS analysis; type: ADME, organism-based; settings: in vivo
Summary of the method: (§3)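 Overnight-fasted mice given a single 10 mg/kg oral dose in 2:2:96 (v/v) alcohol : Tween 80 : glucose injection. Plasma levels by UPLC-MS/MS. Bioavailability derived against a 2 mg/kg iv arm using the same formulation diluted 2.5 times with 10% glucose injection.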

[6] = tested on: Hepatitis C virus; test: Antiviral activity against Hepatitis C virus subtype 1b Con1 replicon expressing NS5A P32L mutant infected in human HuH7 cells assessed as reduction in viral replication incubated for 3 days by luciferase reporter gene assay; type: functional, organism-based, Hepacivirus hominis; settings: subtype 1b Con1, Huh-7, 72 h; summary of the method: as §2
[7] = tested on: Hepatitis C virus; test: Antiviral activity against Hepatitis C virus subtype 4a subgenomic replicon expressing NS5A infected in human HuH7 cells assessed as reduction in viral replication incubated for 3 days by luciferase reporter gene assay; type: functional, organism-based, Hepacivirus hominis; settings: Huh-7, 72 h
[8] = Tmax in mouse at 10 mg/kg, po by UPLC-MS/MS analysis; type: ADME, organism-based; settings: in vivo
Summary of the method: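 Mice fasted overnight, given a single 10 mg/kg oral dose in 2:2:96 (v/v) alcohol:Tween 80:glucose injection. Plasma concentrations measured by UPLC-MS/MS.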

[9] = tested on: Hepatitis C virus; test: Antiviral activity against Hepatitis C virus subtype 1b Con1 replicon expressing NS5A Y93H mutant infected in human HuH7 cells assessed as reduction in viral replication incubated for 3 days by luciferase reporter gene assay; type: functional, organism-based, Hepacivirus hominis; settings: subtype 1b Con1, Huh-7, 72 h; summary of the method: as §2
[10] = tested on: Hepatitis C virus; test: Resistance index, ratio of EC50 for Hepatitis C virus subtype 1a H77 subgenomic replicon expressing NS5A Y93C mutant infected in human HuH7 cells to EC50 for Hepatitis C virus subtype 1a H77 subgenomic replicon expressing NS5A infected in human HuH7 cells; type: functional, Hepacivirus hominis
[11] = Toxicity in mouse assessed as abnormality on organs at 300 mg/kg, po administered for 14 days and measured on day 14; type: organism-based; settings: in vivo, 336 h
Summary of the method: (§4)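 Mice randomised after acclimation into two groups of 5 males and 5 females. Compound at 300 mg/kg or vehicle alone given once daily by oral gavage for 14 days. Clinical signs observed daily. Body weight and food intake recorded on day 1, then twice weekly. Animals killed after the 14th dose.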

[12] = Metabolic stability in human liver microsomes assessed as compound remaining at 1 uM incubated for 60 mins by UPLC-MS/MS analysis; type: ADME, Microsome; settings: read-out: Stability
Summary of the method: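 Pooled mouse, rat or human liver microsomes (0.5 mg/mL) with 1 μM compound, 1 mM NADPH, 5 mM MgCl₂ and 100 mM potassium phosphate pH 7.4. Pre-incubated 5 min at 37 °C, started with NADPH, then run 60 min at 37 °C. Quenched with ice-cold acetonitrile containing internal standard; parent remaining measured by UPLC-MS/MS.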

[13] = Toxicity in mouse assessed as increase in cholesterol level at 300 mg/kg, po administered for 14 days and measured on day 14; type: organism-based; settings: in vivo, 336 h; summary of the method: as §4
[14] = Drug distribution in rat plasma at 10 mg/kg, po incubated for 0.5 hrs by UPLC-MS/MS analysis; type: ADME, organism-based; summary of the method: as §1
[15] = Drug distribution in mouse plasma at 10 mg/kg, po incubated for 24 hrs by UPLC-MS/MS analysis; type: ADME, organism-based; summary of the method: as §1
[16] = AUClast in mouse at 2 mg/kg, iv by UPLC-MS/MS analysis; type: ADME, organism-based; settings: in vivo
Summary of the method: (§5)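 Overnight-fasted mice dosed iv once at 2 mg/kg. Vehicle was 2:2:96 (v/v) alcohol : Tween 80 : glucose injection diluted 2.5 times with 10% glucose injection. Plasma concentration measured by UPLC-MS/MS.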

[17] = tested on: Hepatitis C virus; test: Resistance index, ratio of EC50 for Hepatitis C virus subtype 1a H77 subgenomic replicon expressing NS5A Y93H mutant infected in human HuH7 cells to EC50 for Hepatitis C virus subtype 1a H77 subgenomic replicon expressing NS5A infected in human HuH7 cells; type: functional, Hepacivirus hominis
[18] = Half life in mouse at 2 mg/kg, iv by UPLC-MS/MS analysis; type: ADME, organism-based; settings: in vivo; summary of the method: as §5
[19] = tested on: Hepatitis C virus; test: Antiviral activity against Hepatitis C virus subtype 1a H77 subgenomic replicon expressing NS5A L31M mutant infected in human HuH7 cells assessed as reduction in viral replication incubated for 3 days by luciferase reporter gene assay; type: functional, organism-based, Hepacivirus hominis; settings: subtype 1a H77, Huh-7, 72 h; summary of the method: as §2
[20] = Volume of distribution in mouse at 2 mg/kg, iv by UPLC-MS/MS analysis; type: ADME, organism-based; settings: in vivo
Summary of the method: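 Mice fasted overnight, given a single 2 mg/kg iv dose. Vehicle was the oral formulation (2:2:96 alcohol:Tween 80:glucose injection) diluted 2.5-fold with 10% glucose injection. Plasma concentrations measured by UPLC-MS/MS.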

[21] = tested on: Hepatitis C virus; test: Resistance index, ratio of EC50 for Hepatitis C virus subtype 1a H77 subgenomic replicon expressing NS5A M28T mutant infected in human HuH7 cells to EC50 for Hepatitis C virus subtype 1a H77 subgenomic replicon expressing NS5A infected in human HuH7 cells; type: functional, Hepacivirus hominis
[22] = Clearance in mouse plasma at 2 mg/kg, iv by UPLC-MS/MS analysis; type: ADME, organism-based; summary of the method: as §5
[23] = AUClast in mouse at 10 mg/kg, po by UPLC-MS/MS analysis; type: ADME, organism-based; settings: in vivo; summary of the method: as §3
[24] = Drug distribution in mouse plasma at 10 mg/kg, po incubated for 0.5 hrs by UPLC-MS/MS analysis; type: ADME, organism-based; summary of the method: as §1
[25] = Drug distribution in mouse liver at 10 mg/kg, po incubated for 24 hrs by UPLC-MS/MS analysis; type: ADME, organism-based; settings: read-out: Drug uptake; summary of the method: as §1
[26] = tested on: Hepatitis C virus; test: Antiviral activity against Hepatitis C virus subtype 6a subgenomic replicon expressing NS5A infected in human HuH7 cells assessed as reduction in viral replication incubated for 3 days by luciferase reporter gene assay; type: functional, organism-based, Hepacivirus hominis; settings: Huh-7, 72 h
Summary of the method: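 HCV replicon cell assay; inhibition of replication read as decrease in luciferase signal. Percent inhibition computed at each compound concentration; EC50 (pM) from nonlinear regression fit to a 4-parameter logistic equation. Values are means of triplicate wells, with each experiment run at least twice.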

**Q.** Which Kp at 24 h [1] does the source give for COC(=O)N[C@H](C(=O)N1CCC[C@H]1C(=O)Nc1ccc([C@@H]2CC[C@@H](c3ccc(NC(=O)[C@@H]4CCCN4C(=O)[C@@H](NC(=O)OC)[C@@H](C)OC)cc3)N2c2cc(F)c(N3CC[Si](C)(C)CC3)c(F)c2)cc1)[C@@H](C)OC here?
**A.** 17.9

**Q.** And the EC50 [2]?
**A.** > 0.25 nM

**Q.** What about the “Ratio EC50” value [3] of the same compound?
**A.** 9.9

**Q.** And the “Ratio EC50” value [4]?
**A.** 175

**Q.** And the bioavailability [5]?
**A.** 7.2%

**Q.** What about the EC50 [6] of the same compound?
**A.** 0.00164 nM

**Q.** What about the EC50 [7] of the same compound?
**A.** 0.00033 nM

**Q.** And the Tmax [8]?
**A.** 7.3 h

**Q.** What about the EC50 [9] of the same compound?
**A.** 0.0204 nM

**Q.** What about the “Ratio EC50” value [10] of the same compound?
**A.** >203

**Q.** What about the Activity [11] of the same compound?
**A.** Non-Toxic

**Q.** And the remaining at 1 h, 1 µM [12]?
**A.** 80.9%

**Q.** What about the Activity [13] of the same compound?
**A.** Non-Toxic

**Q.** What about the concentration at 0.5 h [14] of the same compound?
**A.** 40.9 ng/mL

**Q.** And the concentration at 24 h [15]?
**A.** 58.6 ng/mL

**Q.** And the AUClast [16]?
**A.** 17863 ng/hr.ml

**Q.** What about the “Ratio EC50” value [17] of the same compound?
**A.** >833

**Q.** And the half-life [18]?
**A.** 12.2 h

**Q.** What about the EC50 [19] of the same compound?
**A.** 0.0122 nM

**Q.** What about the Vd [20] of the same compound?
**A.** 1.56 L/kg

**Q.** What about the “Ratio EC50” value [21] of the same compound?
**A.** 1.9

**Q.** And the clearance [22]?
**A.** 1.67 mL/min/kg

**Q.** And the AUClast [23]?
**A.** 6446 ng/hr.ml

**Q.** And the concentration at 0.5 h [24]?
**A.** 160 ng/mL

**Q.** What about the concentration at 24 h [25] of the same compound?
**A.** 625 ng/g

**Q.** And the EC50 [26]?
**A.** 0.017 nM
